Most compounds without a hit are left out; they make up all but 1.5% or so of the library.
CaV13 ICDI inh: Disruptors of the CACNA1D IQ motif to Ca2+-dependent inactivation inhibitor domain association, primary screening, Förster resonance energy transfer in intact living … | HEK cells, CFP/YFP FRET ICDI-IQ, plate reader, 10 min; percent FRET-ratio fall versus neutral wells | inhibition, % at 12.3 µM | 340,000 tested, 0.098% active | AID 743397;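 active = mean replicate inhibition of at least 30% and at least 1% of replicates passing that level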;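 note: 0% = median of the neutral control wells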
Keap1-Nrf2 PPI: disrupts human Keap1 binding to Nrf2 peptide; 340,000 tested, 0.15% active; inhibition, % at 9.4 µM; Q14145; Keap1 Kelch-Nrf2 peptide fluorescence polarization, 1536-well; in the data active = inhibition above about 12%;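 note: human Keap1 Kelch domain with fluorescein labeled Nrf2 9mer peptide probe; 0% = neutral control wells and 100% = peptide positive control; higher means more block of Keap1 binding to Nrf2 peptide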
CAL PDZ FP-1: blocks peptide binding to the human CAL PDZ domain; purified CAL PDZ, TMR-peptide fluorescence polarization, 1 h; inhibition, % at 24.9 µM; 300,000 tested, 0.92% active; AID 602252;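 active = mean inhibition of at least 30% with at least half of replicates also reaching 30%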;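 note: 0% = DMSO neutral control and 100% = excess unlabeled competitor peptide PRC23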
C-LANA FP: inhibitors of KSHV LANA C-terminal domain DNA binding. AID 504423. MBP-C-LANA/FAM-LBS DNA binding, fluorescence polarization. inhibition, % at 9 µM. 340,000 tested, 0.078% active;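 active = highest replicate inhibition at or above 60% at 9 µM, even if other replicates fall short; inactive = all replicates below 60% inhibition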;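 note: 0% = neutral control wells and 100% = 4 µM acridine orange control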
CAL PDZ FP-2: blocks peptide binding to human CAL PDZ domain. Q9HD26. purified CAL PDZ, TMR-peptide fluorescence polarization, 1 h. inhibition, % at 20 µM. 330,000 tested, 0.02% active;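 active = highest replicate inhibition of at least 40%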;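 note: plate controls were DMSO neutral control wells for no effect and unlabeled competitor peptide control wells for full effect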
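material = purified tagged CAL PDZ domain construct (CerCALP) | buffer or medium = sodium phosphate/NaCl buffer pH 7.4 with TCEP, IgG, Thesit | reagent = TMR-labelled reporter peptide T*-PRC34 bound in PDZ groove | incubation = 1 h room-temperature incubation prior to read | measured by = fluorescence polarization (mP) | evaluation = percent inhibition from loss of millipolarization | control set = unlabelled peptide and DMSO controls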
LANA-H2A inh: blocks KSHV LANA binding to histone H2A/H2B. inhibition, % (test concentration not listed). AID 2629. cell-free LANA-H2A/H2B peptide, fluorescence polarization. Q9QR71. 320,000 tested, 0.6% active; in the data active = inhibition mostly above about 10%, no sharp cut-off; inactive = mostly below about 6.7%
Starred values were filed as active, the others as inactive; nt = no result given; + = active, no number.

SMILES	CaV13 ICDI inh	Keap1-Nrf2 PPI	CAL PDZ FP-1	C-LANA FP	CAL PDZ FP-2	LANA-H2A inh
CN(C)S(=O)(=O)c1cc(NC(=O)Cn2ccsc2=N)ccc1Cl	-2.3	-4.1	101.0*	-1.7	0.3	4.2
Cc1ccccc1C(=O)N[C@H](C(=O)N1CCC[C@H]1C(=O)NC1CCCC1)c1ccccc1	-9.4	nt	nt	nt	nt	nt
COc1ccc(CNC(=O)[C@@H](NC(=O)C2CCN(S(=O)(=O)c3ccc(C)cc3)CC2)C(C)C)cc1OC	-2.1	-2.5	-4.4	0.8	-1.3	11.9*
CC1(C(=O)NCc2cccc(Cl)c2)Cc2c(-c3ccc4c(c3)OCO4)ccnc2O1 (centres undefined)	-4.0	nt	nt	nt	nt	nt
Cc1cc(C(=O)NCC2COc3ccccc3O2)c2ccccc2n1 (centres undefined)	-10.6	-6.4	62.3*	-2.0	-1.6	-2.0
CC(C)=CC(=O)NCC1CCN(C(=O)C(=O)c2cc3ccccc3o2)CC1	-10.4	nt	nt	nt	nt	nt
CC(C)C[C@H](NC(=O)c1cccs1)C(=O)N1CCC[C@H]1C(=O)NCc1ccccc1	-7.9	nt	nt	nt	nt	nt
Cc1cccc(N2CC(O)(c3cccs3)[N+]3=C2CCCC3)c1C (centres undefined)	-3.4	3.6	-2.9	1.3	-1.6	0.8
COc1cccc(/C=N/NC(=O)c2cnccn2)c1O	-2.5	-2.3	90.4*	0.9	-2.2	6.1
Cc1ccc(NC(=O)Nc2ccc(F)cc2F)c(OC(F)F)c1	-5.5	-0.7	nt	0.2	-0.6	102.5*
O=C(CCN1CCN(Cc2ccccc2)CC1)NNC(=O)Nc1cccc(Cl)c1	-5.6	5.8	-0.7	16.5	-2.8	1.0
O=C(c1ccc(F)cc1)C1CCN(C(=O)Nc2ccccc2Cl)CC1	63.9*	-5.4	1.2	1.0	-4.3	-4.3
O=C(NCCc1ccc(Cl)cc1)C1CCC(=O)N1Cc1ccccc1Cl (centres undefined)	-3.0	-0.9	-1.6	-0.4	-1.5	13.4*
CCOc1ccc(N(CC(=O)NC2CCCCC2)C(=O)CNC(=O)c2ccco2)cc1	nt	-1.4	-2.0	0.6	-1.2	26.1*
O=C(NCc1ccc(F)cc1)c1c2c(nc3ccccc13)CCN(Cc1ccccc1)C2	-4.4	3.5	57.4*	1.3	-1.6	-0.8
CCn1c2ccccc2c(=O)c2ccccc21	+	4.1	nt	0.3	-0.8	0.5
Cc1ccc(N2C(=O)CC(Sc3nccc(C)n3)C2=O)cc1 (centres undefined)	-4.3	-1.3	nt	-0.2	nt	-2.6
COc1ccc(C2C=C(c3cccs3)Nc3nc(CCCO)nn32)cc1 (centres undefined)	nt	nt	nt	nt	nt	74.4*
Cc1cc(-c2nc3cccnc3s2)ccc1NS(=O)(=O)c1cccs1	+	-6.0	-4.5	2.2	-0.9	-8.8
Cc1ccc(N2CCN(C(=O)CN3C(=O)c4ccccc4C3=O)CC2)cc1	-2.2	-2.3	0.1	0.9	-1.7	-2.8
COc1ccccc1C(=O)NCCC(=O)NCC1COc2ccccc2O1 (centres undefined)	-6.9	-0.3	nt	0.4	0.0	23.3*
O=C(C(=O)N1CCN(S(=O)(=O)c2cccc(C(F)(F)F)c2)CC1)c1cccc(C(F)(F)F)c1	-9.2	nt	nt	nt	nt	nt
CCOc1ccc(-n2c(C)c(C(C)=O)c3cc(OCC(N)=O)ccc32)cc1	-2.9	2.0	2.5	0.4	-2.8	-0.2
C[N+]1(CC(=O)OC2CCCCCCCCCCC2)CCCC1	-5.1	-0.6	96.5*	-1.3	-0.7	-12.4
O=[N+]([O-])c1ccc(CN2[C@H](COCc3ccccc3)C=CS2(=O)=O)cc1	-3.9	nt	nt	nt	nt	nt
CCC(C)NC(=S)Nc1ccccc1 (centres undefined)	-4.1	2.0	75.5*	-0.8	-0.4	nt
CC(C)(C)NC(=O)NC(=O)CN1CCCc2ccccc21	-1.4	-1.7	-0.4	16.2	-0.8	2.7
CCN1CC2=C(OC(N)=C(C#N)C2c2cccs2)/C(=C/c2cccs2)C1 (centres undefined)	nt	-19.8	43.4*	-1.6	-0.3	-2.2
